Data reported in ChEMBL document CHEMBL5058577, “EUbOPEN Chemogenomics Library 2 (Multiplex)” (2022).

Tested on: Fibroblast
Assay: Multiplex assay against human fibroblast
Assay type: toxicity, cell-based
Procedure, shortened: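 Imaging took place on a CQ1 microscope at 37°C and 5% CO2 once compound had been added to live cells stained at seeding with Hoechst33342, BioTracker Green Microtubule Cytoskeleton Dye, MitoTracker Red and Annexin V Alexa Fluor 680. CellPathfinder machine-learning gating classed cells as Hoechst high-intensity objects or normal cells, classed normal cells as having healthy, pyknosed or fragmented nuclei, and classed pyknosed cells as mitotic or apoptotic. Tubulin, mitochondrial-mass and membrane-permeability phenotypes are per cents of the healthy-nucleus cells.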

[1] = 12 h, 1 µM, compound concentration 1 uM, replicate 1
[2] = 12 h, 1 µM, compound concentration 1 uM, replicate 2
[3] = 12 h, 10 µM, compound concentration 10 uM, replicate 1
[4] = 12 h, 10 µM, compound concentration 10 uM, replicate 2
[5] = 24 h, 1 µM, compound concentration 1 uM, replicate 1
[6] = 24 h, 1 µM, compound concentration 1 uM, replicate 2
[7] = 24 h, 10 µM, compound concentration 10 uM, replicate 1
[8] = 24 h, 10 µM, compound concentration 10 uM, replicate 2
[9] = 48 h, 1 µM, compound concentration 1 uM, replicate 1
[10] = 48 h, 1 µM, compound concentration 1 uM, replicate 2
[11] = 48 h, 10 µM, compound concentration 10 uM, replicate 1
[12] = 48 h, 10 µM, compound concentration 10 uM, replicate 2

For `CC(C)(C)c1cc(NC(=O)Nc2ccc(-c3cn4c(n3)sc3cc(OCCN5CCOCC5)ccc34)cc2)no1` [QUIZARTINIB], the “Population Apoptotic (%)” value [1] was 42%, the “Population Fragmented Nuclei (%)” value [1] was 16% and the “Population Healthy Nuclei (%)” value [1] was 65%. The “Population Hoechst High Intensity Objects (%)” value [1] was 2%, the “Population Membrane Permeable-Phenotype (%)” value [1] was 0% and the “Population Mitochondria Different-Phenotype (%)” value [1] was 7%. The “Population Mitotic Cells (%)” value [1] was 57%, the “Population Normal (%)” value [1] was 97% and the “Population Pyknosed Nuclei (%)” value [1] was 17%. The “Population Tubulin-Different-Phenotype (%)” value [1] was 31%, the “Total Cell Count” value [1] was 150 and the “Population Apoptotic (%)” value [2] was 41%. The “Population Fragmented Nuclei (%)” value [2] was 24%, the “Population Healthy Nuclei (%)” value [2] was 52% and the “Population Membrane Permeable-Phenotype (%)” value [2] was 1%. The “Population Mitochondria Different-Phenotype (%)” value [2] was 5%, the “Population Mitotic Cells (%)” value [2] was 58% and the “Population Pyknosed Nuclei (%)” value [2] was 23%. The “Population Tubulin-Different-Phenotype (%)” value [2] was 41%, the “Total Cell Count” value [2] was 137 and the “Population Apoptotic (%)” value [3] was 43%. For the same compound, the “Population Fragmented Nuclei (%)” value [3] was 34%, the “Population Healthy Nuclei (%)” value [3] was 56% and the “Population Hoechst High Intensity Objects (%)” value [3] was 3%. The “Population Membrane Permeable-Phenotype (%)” value [3] was 0%, the “Population Mitochondria Different-Phenotype (%)” value [3] was 10% and the “Population Mitotic Cells (%)” value [3] was 56%. For the same compound, the “Population Normal (%)” value [3] was 96%, the “Population Pyknosed Nuclei (%)” value [3] was 8% and the “Population Tubulin-Different-Phenotype (%)” value [3] was 75%. The “Total Cell Count” value [3] was 190, the “Population Apoptotic (%)” value [4] was 48% and the “Population Fragmented Nuclei (%)” value [4] was 35%. The “Population Healthy Nuclei (%)” value [4] was 45%, the “Population Hoechst High Intensity Objects (%)” value [4] was 5% and the “Population Membrane Permeable-Phenotype (%)” value [4] was 5%. For the same compound, the “Population Mitochondria Different-Phenotype (%)” value [4] was 5%, the “Population Mitotic Cells (%)” value [4] was 51% and the “Population Normal (%)” value [4] was 94%. The “Population Pyknosed Nuclei (%)” value [4] was 18%, the “Population Tubulin-Different-Phenotype (%)” value [4] was 70% and the “Total Cell Count” value [4] was 162. For the same compound, the “Population Apoptotic (%)” value [5] was 58%, the “Population Fragmented Nuclei (%)” value [5] was 14% and the “Population Healthy Nuclei (%)” value [5] was 72%. The “Population Hoechst High Intensity Objects (%)” value [5] was 1%, the “Population Membrane Permeable-Phenotype (%)” value [5] was 0% and the “Population Mitochondria Different-Phenotype (%)” value [5] was 6%. For the same compound, the “Population Mitotic Cells (%)” value [5] was 41%, the “Population Normal (%)” value [5] was 98% and the “Population Pyknosed Nuclei (%)” value [5] was 12%. For the same compound, the “Population Tubulin-Different-Phenotype (%)” value [5] was 32%, the “Total Cell Count” value [5] was 137 and the “Population Apoptotic (%)” value [6] was 42%. For the same compound, the “Population Fragmented Nuclei (%)” value [6] was 25%, the “Population Healthy Nuclei (%)” value [6] was 61% and the “Population Hoechst High Intensity Objects (%)” value [6] was 3%. For the same compound, the “Population Membrane Permeable-Phenotype (%)” value [6] was 2%, the “Population Mitotic Cells (%)” value [6] was 57% and the “Population Normal (%)” value [6] was 96%. For the same compound, the “Population Pyknosed Nuclei (%)” value [6] was 13%, the “Population Tubulin-Different-Phenotype (%)” value [6] was 44% and the “Total Cell Count” value [6] was 152. The “Population Apoptotic (%)” value [7] was 75%, the “Population Fragmented Nuclei (%)” value [7] was 33% and the “Population Healthy Nuclei (%)” value [7] was 57%. For the same compound, the “Population Hoechst High Intensity Objects (%)” value [7] was 1%, the “Population Membrane Permeable-Phenotype (%)” value [7] was 0% and the “Population Mitochondria Different-Phenotype (%)” value [7] was 21%. The “Population Mitotic Cells (%)” value [7] was 25%, the “Population Normal (%)” value [7] was 98% and the “Population Pyknosed Nuclei (%)” value [7] was 8%. The “Population Tubulin-Different-Phenotype (%)” value [7] was 71%, the “Total Cell Count” value [7] was 190 and the “Population Apoptotic (%)” value [8] was 39%. For the same compound, the “Population Fragmented Nuclei (%)” value [8] was 40%, the “Population Healthy Nuclei (%)” value [8] was 46% and the “Population Hoechst High Intensity Objects (%)” value [8] was 4%. The “Population Membrane Permeable-Phenotype (%)” value [8] was 1%, the “Population Mitochondria Different-Phenotype (%)” value [8] was 10% and the “Population Mitotic Cells (%)” value [8] was 60%. The “Population Normal (%)” value [8] was 95%, the “Population Pyknosed Nuclei (%)” value [8] was 13% and the “Population Tubulin-Different-Phenotype (%)” value [8] was 70%. For the same compound, the “Total Cell Count” value [8] was 179, the “Population Apoptotic (%)” value [9] was 75% and the “Population Fragmented Nuclei (%)” value [9] was 19%. For the same compound, the “Population Healthy Nuclei (%)” value [9] was 71%, the “Population Hoechst High Intensity Objects (%)” value [9] was 8% and the “Population Membrane Permeable-Phenotype (%)” value [9] was 0%. For the same compound, the “Population Mitochondria Different-Phenotype (%)” value [9] was 5%, the “Population Mitotic Cells (%)” value [9] was 25% and the “Population Normal (%)” value [9] was 91%. The “Population Pyknosed Nuclei (%)” value [9] was 9%, the “Population Tubulin-Different-Phenotype (%)” value [9] was 38% and the “Total Cell Count” value [9] was 145. The “Population Apoptotic (%)” value [10] was 42%, the “Population Fragmented Nuclei (%)” value [10] was 30% and the “Population Healthy Nuclei (%)” value [10] was 60%. The “Population Hoechst High Intensity Objects (%)” value [10] was 3%, the “Population Membrane Permeable-Phenotype (%)” value [10] was 1% and the “Population Mitochondria Different-Phenotype (%)” value [10] was 8%. The “Population Mitotic Cells (%)” value [10] was 57%, the “Population Normal (%)” value [10] was 96% and the “Population Tubulin-Different-Phenotype (%)” value [10] was 34%. For the same compound, the “Total Cell Count” value [10] was 158, the “Population Apoptotic (%)” value [11] was 79% and the “Population Fragmented Nuclei (%)” value [11] was 30%. The “Population Healthy Nuclei (%)” value [11] was 56%, the “Population Hoechst High Intensity Objects (%)” value [11] was 7% and the “Population Membrane Permeable-Phenotype (%)” value [11] was 0%. The “Population Mitochondria Different-Phenotype (%)” value [11] was 25%, the “Population Mitotic Cells (%)” value [11] was 20% and the “Population Normal (%)” value [11] was 92%. The “Population Pyknosed Nuclei (%)” value [11] was 13%, the “Population Tubulin-Different-Phenotype (%)” value [11] was 74% and the “Total Cell Count” value [11] was 195. The “Population Apoptotic (%)” value [12] was 60%, the “Population Fragmented Nuclei (%)” value [12] was 44% and the “Population Healthy Nuclei (%)” value [12] was 50%. For the same compound, the “Population Hoechst High Intensity Objects (%)” value [12] was 3%, the “Population Membrane Permeable-Phenotype (%)” value [12] was 2% and the “Population Mitochondria Different-Phenotype (%)” value [12] was 6%. For the same compound, the “Population Mitotic Cells (%)” value [12] was 40%, the “Population Normal (%)” value [12] was 96% and the “Population Pyknosed Nuclei (%)” value [12] was 5%. For the same compound, the “Population Tubulin-Different-Phenotype (%)” value [12] was 59%.
